Assay outcomes from PubChem.
PglD DTNB = inhibitors of Campylobacter jejuni PglD acetyltransferase | purified PglD enzyme, DTNB colorimetric CoA detection | inhibition, % at 12.5 µM | actives 0.098% (n = 360,000) | AID 602405; in the data active = inhibition above about 16%, passing the limit was not always enough; inconclusive = no clear call, values can overlap the other calls
FN deposition inh = fibronectin deposition inhibition; AID 743247; AH1F fibroblasts, Alexa488-fibronectin deposition fluorescence, overnight; inhibition, % at 12.6 µM; actives 0.086% (n = 350,000);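 active = mean inhibition across replicates of 30% or more, regardless of how many single replicates reach that level; inconclusive = mean under 30% yet at least half of replicates reach 30%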;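 note: positive control wells lacked labelled fibronectin entirely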
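Assay system: AH1F fibroblasts assembling fluorescent fibronectin matrix; Amount: 10000 AH1F cells per well; Buffer or medium: DMEM, 2% serum; Probe or stimulus: Alexa488-fibronectin, 24 nM final in well; Doses: single compound dose, delivered by pin transfer; Incubation: 1 h adhesion, overnight exposure; Measured by: fluorescence 485/525 nm; Read-out: fibronectin deposition inhibition.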
SKKanGAS inh = blocks kanamycin growth of S. pyogenes SKKanGAS strain; BacTiter-Glo, 6 h; inhibition, % at 7.5 µM; actives 1.3% (n = 300,000);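 active = mean replicate score, as percent of positive control median, at least 50; inconclusive = mean below 50 but one replicate at or above 50; inactive = mean and every replicate below 50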;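 note: strain carries kanamycin resistance gene driven by streptokinase promoter and grows in 40 µg/ml kanamycin; loss of luminescence reflects streptokinase promoter inhibition or plain growth inhibition; 0% = median of DMSO wells and 100% = positive control at its reference dose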
CSC inhib = blocks cancer stem cells; AID 2717; actives 1.1% (n = 300,000); inhibition, % at 7.5 µM; cancer stem cell-like cells viability, luminescence; in the data active = inhibition above about 75%; inconclusive = no clear call, values can overlap the other calls; tested in HMLE shEcad cells
Rtt109 HAT inh = blocks Candida albicans Rtt109/Vps75 acetyltransferase activity; Q5AAJ8; purified Rtt109/Vps75, ThioGlo CoA-SH fluorescence, 4 h; inhibition, % at 34.9 µM; actives 0.16% (n = 330,000); AID 540336;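 active = inhibition of at least 50% in every replicate; inconclusive = best replicate reaches 50% inhibition but some replicates fall short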
Target sequence (Q5AAJ8 whole entry, looked up): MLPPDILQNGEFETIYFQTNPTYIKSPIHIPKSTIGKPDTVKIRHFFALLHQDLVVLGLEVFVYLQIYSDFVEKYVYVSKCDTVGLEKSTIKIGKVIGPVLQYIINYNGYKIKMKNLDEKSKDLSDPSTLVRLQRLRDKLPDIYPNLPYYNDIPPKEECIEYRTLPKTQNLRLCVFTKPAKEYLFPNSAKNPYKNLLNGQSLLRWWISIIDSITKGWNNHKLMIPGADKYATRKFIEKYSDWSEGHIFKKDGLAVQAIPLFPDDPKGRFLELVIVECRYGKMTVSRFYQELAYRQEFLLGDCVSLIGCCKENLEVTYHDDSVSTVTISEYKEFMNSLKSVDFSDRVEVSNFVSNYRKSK
PfHsp90 yeast 2 = reduces growth (ATP signal) of yeast expressing P. falciparum Hsp90 | S. cerevisiae expressing PfHsp90, BacTiter-Glo ATP, 48 h; yeast lacking PDR1 and PDR3 efflux regulators | inhibition, % at 9.4 µM | actives 0.32% (n = 310,000);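 active = every replicate shows inhibition above about 80%, whatever the replicate mean, limit read from the data; inconclusive = mean inhibition reaches the set limit but some replicate falls short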;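 note: 0% = DMSO neutral controls and 100% = 20 µM radicicol positive controls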
An asterisk follows results filed as active. A selection: hits, their analogues and other compounds. The true share with any hit is near 1.7%.

What do the screens show for `CCc1ccc(S(=O)(=O)/N=C2\C=C(Nc3ccc(C(=O)O)cc3)C(=O)c3ccccc32)cc1`?
PglD DTNB: 1; FN deposition inh: 12; SKKanGAS inh: 96*; Rtt109 HAT inh: 20; PfHsp90 yeast 2: -21

What do the screens show for `C[C@H](CO)N1C[C@H](C)[C@@H](CN(C)C)Oc2c(NC(=O)c3cnccn3)cccc2C1=O`?
PglD DTNB: -6

Results for COc1ccc(N2CCN(C(=O)CSc3nnc(-c4cccnc4)n3-c3ccccc3)CC2)cc1 ?
PglD DTNB: -3; FN deposition inh: 1; SKKanGAS inh: 1; CSC inhib: 5; Rtt109 HAT inh: 53*; PfHsp90 yeast 2: -48

Results for O=C(Nc1ccc(Nc2ccccc2)cc1)c1cc([N+](=O)[O-])ccc1Cl ?
PglD DTNB: -4; FN deposition inh: 13; SKKanGAS inh: -9; CSC inhib: 78*; Rtt109 HAT inh: 1; PfHsp90 yeast 2: -14

How did Cc1ccc(S(=O)(=O)/N=C2\C=C(Nc3ccc(O)cc3)C(=O)c3ccccc32)cc1 do in these assays?
PglD DTNB: 4; CSC inhib: 133*; Rtt109 HAT inh: 8; PfHsp90 yeast 2: 5

What do the screens show for `C[C@H]1CN([C@@H](C)CO)C(=O)c2cccc(NC(=O)c3ccncc3)c2O[C@@H]1CN(C)Cc1ccccc1`?
PglD DTNB: 2

Results for COc1ccc(C2C(C(=O)c3ccccc3)=C(C)Nc3nc4ccccc4n32)c(OC)c1 (centres undefined) ?
PglD DTNB: 6; FN deposition inh: -11; SKKanGAS inh: 89*; CSC inhib: -3; Rtt109 HAT inh: -3; PfHsp90 yeast 2: 2

Results for CCOc1ccc(/C=N/NC(=O)c2[nH]c3ccc(C)cc3c2C)cc1 ?
PglD DTNB: 2; FN deposition inh: 6; SKKanGAS inh: 21; CSC inhib: 24; Rtt109 HAT inh: -5; PfHsp90 yeast 2: -30

What do the screens show for `Cc1nc(Nc2ccc(Cl)c(Cl)c2)sc1C(=O)Nc1ccccc1`?
PglD DTNB: 8; FN deposition inh: -11; SKKanGAS inh: 91*; CSC inhib: 88*; Rtt109 HAT inh: -1; PfHsp90 yeast 2: -33

Results for COc1ccc(NS(=O)(=O)c2cc([N+](=O)[O-])ccc2N/N=C\c2c(C)[nH]c3ccccc23)cc1 ?
PglD DTNB: 2; SKKanGAS inh: 27; CSC inhib: -1; Rtt109 HAT inh: 1; PfHsp90 yeast 2: 4

How did CCc1ccc2[nH]c(=O)c(C3C(C#N)=C(N)Oc4c3ccc3cccnc43)cc2c1 (centres undefined) do in these assays?
PglD DTNB: -3; SKKanGAS inh: 58*; CSC inhib: 97*; Rtt109 HAT inh: 1; PfHsp90 yeast 2: -11

How did COc1cc(C2c3cc4c(cc3C3OC(=O)C2C3CO)OCO4)cc(OC)c1OC (centres undefined) do in these assays?
PglD DTNB: 4; FN deposition inh: -13

Results for Cc1cc(/C=C2\SC(=O)NC2=O)c(C)n1-c1ccc(N(C)C)cc1 ?
PglD DTNB: -3; FN deposition inh: 4; SKKanGAS inh: 4; CSC inhib: -2; Rtt109 HAT inh: -12; PfHsp90 yeast 2: -4

What do the screens show for `COc1ccc(C#Cc2ccc3c(c2)[C@@H]2[C@@H](CCN2C(=O)NC(C)C)[C@@H](CO)N3C)cc1`?
PglD DTNB: 5; FN deposition inh: 3

What do the screens show for `Cc1ccc(NC(=S)N/N=C/c2c(C)[nH]c3ccccc23)cc1`?
PglD DTNB: -2; FN deposition inh: -1; SKKanGAS inh: 4; CSC inhib: 97*; Rtt109 HAT inh: 12; PfHsp90 yeast 2: 13

How did CC(C)CC(=O)NC(=S)Nc1ccc(S(=O)(=O)NC(C)(C)C)cc1 do in these assays?
FN deposition inh: -2; SKKanGAS inh: -3; CSC inhib: -4; Rtt109 HAT inh: 55*; PfHsp90 yeast 2: -2

Results for O=C(NC(=S)N1CCN(c2ccc(F)cc2)CC1)C12CC3CC(CC(C3)C1)C2 ?
FN deposition inh: -3; SKKanGAS inh: 51*; CSC inhib: 7; Rtt109 HAT inh: 4; PfHsp90 yeast 2: -11

Results for O=C(Cc1cccnc1)N1CC(=O)N2[C@H](C1)[C@@H](c1ccc(C#CC3CCCCC3)cc1)[C@@H]2CO ?
FN deposition inh: -16

How did CC(=O)NC1=NC(=O)/C(=C/c2cc(C)n(-c3ccc(NC(C)=O)cc3)c2C)S1 do in these assays?
PglD DTNB: -4; FN deposition inh: -1; SKKanGAS inh: 79*; Rtt109 HAT inh: 4

Results for CN(C)c1cc(N/N=C/c2ccc(Cl)cc2)nc(N(C)C)n1 ?
FN deposition inh: -6; SKKanGAS inh: -21; PfHsp90 yeast 2: 18

Results for Oc1ccc(F)cc1-c1cc(-c2ccc3c(c2)OCCO3)n[nH]1 ?
SKKanGAS inh: 56*; CSC inhib: 42; Rtt109 HAT inh: -6; PfHsp90 yeast 2: 17

Results for C=C1CCC2C(C)(C)[C@@H](O)CC[C@@]2(C)[C@@H]1COc1ccc2ccc(=O)oc2c1 (some centres undefined) ?
PglD DTNB: 0; FN deposition inh: 7; SKKanGAS inh: 52*; CSC inhib: 16; Rtt109 HAT inh: -10; PfHsp90 yeast 2: 0

Results for CCOC(=O)c1c(NC(=O)C(=O)N/N=C/c2ccccc2O)sc2c1CCCCC2 ?
PglD DTNB: -5; FN deposition inh: 1; SKKanGAS inh: 9; CSC inhib: 83*; PfHsp90 yeast 2: 14

How did C/C(=N\Nc1cc(C)nc(-c2ccccc2O)n1)c1ccccc1 do in these assays?
SKKanGAS inh: 23; CSC inhib: -1; Rtt109 HAT inh: 5; PfHsp90 yeast 2: -38

Results for CCCCCNCC(=O)Nc1cccc(C(=O)Nc2cccc(C(F)(F)F)c2)c1 ?
FN deposition inh: -4; SKKanGAS inh: 5; CSC inhib: 93*; Rtt109 HAT inh: 13

What do the screens show for `COc1ccc(-c2nn(-c3ccccc3)cc2C(=O)N(C)CC(=O)Nc2cccc(F)c2)cc1`?
PglD DTNB: 1; FN deposition inh: 0; CSC inhib: 80*; Rtt109 HAT inh: 11

Results for CCOC(=O)c1ccc(-c2ccc3c(=O)c4ccccc4n(C)c3c2)cc1F ?
PglD DTNB: -1; FN deposition inh: 4; SKKanGAS inh: 65*; CSC inhib: -1; Rtt109 HAT inh: -1; PfHsp90 yeast 2: 3

How did CCSC(=S)c1c(C)[nH]n(-c2ccccc2)c1=O do in these assays?
PglD DTNB: -8; FN deposition inh: 4; SKKanGAS inh: 57*; CSC inhib: 27; Rtt109 HAT inh: 6; PfHsp90 yeast 2: -56
